Measured values gathered from unrelated publications.
Each line is one published result; the experiments were not run side by side.
SLC6A3: Sodium-dependent dopamine transporter (SLC6A3, Homo sapiens, UniProt Q01959)
DRD3: D(3) dopamine receptor (DRD3, Homo sapiens, UniProt P35462)
HDAC5: Histone deacetylase 5 (HDAC5, Homo sapiens, UniProt Q9UQL6)

CNc1nc(C#Cc2ccc(Cl)s2)nc2c1ncn2[C@H]1[C@H](O)[C@H](O)[C@]2(C(=O)OC)C[C@H]12
IC50 (SLC6A3; transporter uptake; inhibitor; radiometric): 380 nM

CCCN(CCC)S(=O)(=O)c1ccc(C(=O)O)cc1
IC50 (Taste receptor type 2 member 16 (TAS2R16, Homo sapiens, UniProt Q9NYV7); inositol phosphate; antagonist; TR-FRET): 770000 nM

CSc1ccc(NS(=O)(=O)c2c(C)[nH]c(C)c2C(=O)N2CCC(F)(F)C2)cc1Cl
IC50 (DRD3; G protein activation; antagonist; BRET): 6000 nM

Nc1cnccc1Nc1ccc(Cl)c(Cl)c1
IC50 (DNA repair nuclease/redox regulator APEX1 (APEX1, Homo sapiens, UniProt P27695); enzyme activity; inhibitor): > 100000 nM

CN(C)C(=O)c1cc2cnc(Nc3ccc(-c4ccc5c(=O)cc(N6CCOCC6)oc5c4)cc3)nc2n1C1CCCC1
IC50 (DNA-dependent protein kinase catalytic subunit (PRKDC, Homo sapiens, UniProt P78527); enzyme activity; inhibitor): 192 nM

CN1CCN(c2nc(-c3cc4cc(Br)ccc4oc3=O)cs2)CC1
IC50 (Carbonic anhydrase 12 (CA12, Homo sapiens, UniProt O43570); enzyme activity; inhibitor; absorbance): 2820 nM

Cc1[nH]c(C)c(S(=O)(=O)Nc2ccc(Cl)c(C(F)(F)F)c2)c1C(=O)N1CCC(F)(F)C1
IC50 (DRD3; G protein activation; antagonist; BRET): 15000 nM

N#CC[C@@]12C[C@@H]1[C@@H](n1cnc3c(NCCCCCCc4ccccc4)nc(I)nc31)[C@H](O)[C@@H]2O
IC50 (SLC6A3; transporter uptake; inhibitor; radiometric): 1700 nM

COc1ccc(N(Cc2nc(-c3ccc(F)cc3)cs2)C(=O)CCCCCC(=O)NO)cc1
IC50 (HDAC5; enzyme activity; inhibitor): > 10000 nM

COc1c(Cl)cccc1Nc1c(-c2ccncc2OC[C@@H]2COCCO2)[nH]c2c1C(=O)NCC2
IC50 (Discoidin domain-containing receptor 2 (DDR2, Homo sapiens, UniProt Q16832); ligand displacement; TR-FRET): 53 nM

Cc1[nH]c(C)c(S(=O)(=O)Nc2ccc(C(F)(F)F)c(Cl)c2)c1C(=O)N1CCCC1
IC50 (DRD3; β-arrestin recruitment; antagonist): 2800 nM

O=C(Nc1ccc2[nH]c(=O)oc2c1)C(=O)N1CCC(Cc2ccc(F)cc2)CC1
IC50 (Glutamate NMDA receptor; GRIN1/GRIN2B (GRIN1/GRIN2B, Homo sapiens, UniProt Q05586+Q13224); ion current; two-electrode voltage clamp; oocytes): 29 nM

Cc1[nH]c(C)c(S(=O)(=O)Nc2ccc(C(F)(F)F)c3ncccc23)c1C(=O)N1CCC(F)(F)C1
IC50 (DRD3; G protein activation; antagonist; BRET): 15000 nM

O=C(NO)c1ccc(Cn2cnc3c(Nc4cccc([N+](=O)[O-])c4)ncnc32)cc1
IC50 (HDAC5; enzyme activity; inhibitor): 1140 nM

CCc1ccc(NS(=O)(=O)c2c(C)[nH]c(C)c2C(=O)N2CCC(F)(F)C2)cc1Cl
IC50 (DRD3; β-arrestin recruitment; antagonist): 5200 nM

COc1ccc(N(Cc2csc(-c3ccc(C)cc3)n2)C(=O)CCCCCC(=O)NO)cc1
IC50 (HDAC5; enzyme activity; inhibitor): > 10000 nM
